Assay results as given in ChEMBL document CHEMBL1137859, “Synthesis of C8-linked pyrrolo[2,1-c][1,4]benzodiazepine-benzimidazole conjugates with remarkable DNA-binding affinity” (2004).
Blank lines part the entries; values can stand above or below the molecule they belong to.

How the values were obtained:
Calf thymus DNA [1] = experiment: Thermal denaturation of calf thymus DNA at 0 h, incubation at 37 degree C; type: nucleic-acid assay; settings: Bos taurus
How it was run: (§1)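 CT-DNA (100 μM) with ligand 20 μM (PBD/DNA molar ratio 1:5) in aqueous sodium phosphate buffer (10 mM sodium phosphate + 1 mM EDTA, pH 7.00±0.01). Incubated at 37 °C for 0 h or 18 h, then thermal helix→coil melting followed. ΔTm taken relative to DNA alone (Tm mean of 20 separate determinations). ΔTm values ±0.05–0.1 °C.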

Calf thymus DNA [2] = experiment: Thermal denaturation of calf thymus DNA at 18 h, incubation at 37 degree C; type: nucleic-acid assay; settings: Bos taurus; how it was run: as §1
UACC-62 = experiment: In vitro concentration required to produce 50% lethality against human melanoma UACC-62 cell line; type: functional; settings: read-out: LC50 (the source's name)
MDA-MB-435 = experiment: In vitro concentration required to produce 50% lethality against human breast MDA-MB-435 cell line; type: functional; settings: read-out: LC50 (the source's name)
Malme-3M = experiment: In vitro concentration required to produce 50% lethality against human melanoma MALME-3M cell line; type: functional; settings: read-out: LC50 (the source's name)
SK-MEL-2 = experiment: In vitro concentration required to produce 50% lethality against human melanoma SK-MEL-2 cell line; type: functional; settings: read-out: LC50 (the source's name)
SK-MEL-5 = experiment: In vitro concentration required to produce 50% lethality against human melanoma SK-MEL-5 cell line; type: functional; settings: read-out: LC50 (the source's name)
MDA-MB-231 = experiment: In vitro concentration required to produce 50% lethality against human breast MDA-MB-231/ATCC cell line; type: functional; settings: read-out: LC50 (the source's name)
EKVX = experiment: In vitro concentration required to produce 50% lethality against human non small cell lung EKVX cell line; type: functional; settings: read-out: LC50 (the source's name)
HOP-62 = experiment: In vitro concentration required to produce 50% lethality against human non small cell lung HOP-62 cell line; type: functional; settings: read-out: LC50 (the source's name)
NCI-H226 = experiment: In vitro concentration required to produce 50% lethality against human non small cell lung NCI-H226 cell line; type: functional; settings: read-out: LC50 (the source's name)
NCI-H522 = experiment: In vitro concentration required to produce 50% lethality against human non small cell lung NCI-H522 cell line; type: functional; settings: read-out: LC50 (the source's name)
[3] = In vitro concentration required to produce 50% lethality against human CNS […] cell line; type: functional; settings: read-out: LC50 (the source's name)
SF-539 = experiment: In vitro concentration required to produce 50% lethality against human CNS SF-539 cell line; type: functional; settings: read-out: LC50 (the source's name)
SNB-19 = experiment: In vitro concentration required to produce 50% lethality against human CNS SNB-19 cell line; type: functional; settings: read-out: LC50 (the source's name)
KM12 = experiment: In vitro concentration required to produce 50% lethality against human colon KM12 cell line; type: functional; settings: read-out: LC50 (the source's name)
786-0 = experiment: In vitro concentration required to produce 50% lethality against human renal 786-0 cell line; type: functional; settings: read-out: LC50 (the source's name)
A498 = experiment: In vitro concentration required to produce 50% lethality against human renal A-498 cell line; type: functional; settings: read-out: LC50 (the source's name)
TK-10 = experiment: In vitro concentration required to produce 50% lethality against human renal TK-10 cell line; type: functional; settings: read-out: LC50 (the source's name)
M14 = experiment: In vitro concentration required to produce 50% lethality against human melanoma M14 cell line; type: functional; settings: read-out: LC50 (the source's name)
SN12C = experiment: In vitro concentration required to produce 50% lethality against human renal SN12C cell line; type: functional; settings: read-out: LC50 (the source's name)
BT-549 = experiment: In vitro concentration required to produce 50% lethality against human breast BT-549 cell line; type: functional; settings: read-out: LC50 (the source's name)
PC-3 = experiment: In vitro concentration required to produce 50% lethality against human prostate PC-3 cell line; type: functional; settings: read-out: LC50 (the source's name)
RXF 393 = experiment: In vitro concentration required to produce 50% lethality against human renal RXF 393 cell line; type: functional; settings: read-out: LC50 (the source's name)
IGROV-1 = experiment: In vitro concentration required to produce 50% lethality against human ovarian IGROVI cell line; type: functional; settings: read-out: LC50 (the source's name)
OVCAR-3 = experiment: In vitro concentration required to produce 50% lethality against human ovarian OVCAR-3 cell line; type: functional; settings: read-out: LC50 (the source's name)
OVCAR-5 = experiment: In vitro concentration required to produce 50% lethality against human ovarian OVCAR-5 cell line; type: functional; settings: read-out: LC50 (the source's name)
[4] = In vitro concentration required to produce 50% lethality against human prostate DU-145 cell line; type: functional; settings: read-out: LC50 (the source's name)
T47D = experiment: In vitro concentration required to produce 50% lethality against human breast T47D cell line; type: functional; settings: read-out: LC50 (the source's name)
OVCAR-8 = experiment: In vitro concentration required to produce 50% lethality against human ovarian OVCAR-8 cell line; type: functional; settings: read-out: LC50 (the source's name)

SMILES: COc1cc2c(cc1O)N=C[C@H]1CCCN1C2=O
ΔTm (Calf thymus DNA [1]): 0.3 °C

ΔTm (Calf thymus DNA [1]): 3.8 °C
ΔTm (Calf thymus DNA [2]): 4 °C
SMILES: COc1cc2c(cc1OCCCCOc1ccc(-c3nc4ccccc4[nH]3)cc1)N=C[C@@H]1CCCN1C2=O

ΔTm (Calf thymus DNA [1]): 11 °C
ΔTm (Calf thymus DNA [2]): 11.4 °C
SMILES: COc1cc2c(cc1OCCCOc1ccc(-c3nc4ccccc4[nH]3)cc1)N=C[C@@H]1CCCN1C2=O

ΔTm (Calf thymus DNA [1]): 22.4 °C
ΔTm (Calf thymus DNA [2]): 22.6 °C
SMILES: COc1cc2c(cc1OCCCCCOc1ccc(-c3nc4cc(N5CCN(C)CC5)ccc4[nH]3)cc1)N=C[C@@H]1CCCN1C2=O

ΔTm (Calf thymus DNA [1]): 10.3 °C
ΔTm (Calf thymus DNA [2]): 11 °C
SMILES: COc1cc2c(cc1OCCCCCOc1ccc(-c3nc4ccccc4[nH]3)cc1)N=C[C@@H]1CCCN1C2=O

ΔTm (Calf thymus DNA [1]): 15.5 °C
ΔTm (Calf thymus DNA [2]): 15.5 °C
SMILES: COc1cc2c(cc1OCCCCOc1ccc(-c3nc4cc(N5CCN(C)CC5)ccc4[nH]3)cc1)N=C[C@@H]1CCCN1C2=O

SMILES: CN1CCN(c2ccc3[nH]c(-c4ccc(O)cc4)nc3c2)CC1
ΔTm (Calf thymus DNA [1]): 2.9 °C
ΔTm (Calf thymus DNA [2]): 2.9 °C

SMILES: COc1cc2c(cc1OCCCOc1ccc(-c3nc4ccc(N5CCN(C)CC5)cc4[nH]3)cc1)N=C[C@@H]1CCCN1C2=O
ΔTm (Calf thymus DNA [1]): 16.6 °C
ΔTm (Calf thymus DNA [2]): 22.5 °C
CC50 (UACC-62): 0.01 µM
CC50 (MDA-MB-435): 0.01 µM
CC50 (Malme-3M): 34.4 µM
CC50 (SK-MEL-2): 0.01 µM
CC50 (SK-MEL-5): 0.01 µM
CC50 (MDA-MB-231): 13.5 µM
CC50 (EKVX): 25.2 µM
CC50 (HOP-62): 17.4 µM
CC50 (NCI-H226): 23.5 µM
CC50 (NCI-H522): 0.01 µM
CC50 [3]: 27.8 µM
CC50 (SF-539): 0.01 µM
CC50 (SNB-19): 47.5 µM
CC50 (KM12): 45.2 µM
CC50 (786-0): 31.2 µM
CC50 (A498): 0.01 µM
CC50 (TK-10): 39.7 µM
CC50 (M14): 0.01 µM
CC50 (SN12C): 18.7 µM
CC50 (BT-549): 12.6 µM
CC50 (PC-3): 16.4 µM
CC50 (RXF 393): 0.01 µM
CC50 (IGROV-1): 45.3 µM
CC50 (OVCAR-3): 34.6 µM
CC50 (OVCAR-5): 33.9 µM
CC50 [4]: 33.7 µM
CC50 (T47D): 42.1 µM
CC50 (OVCAR-8): 21 µM
